Test results taken from ChEMBL document CHEMBL2086281, “Design, synthesis and 3D-QSAR analysis of novel 2-hydrazinyl-4-morpholinothieno[3,2-d]pyrimidine derivatives as potential antitumor agents” (Eur J Med Chem, 2012).

Experiments:
[1] = system: NCI-H460; experiment: Cytotoxicity against human H460 cells assessed as growth inhibition after 72 hrs by MTT assay; assay type: functional, cell-based; settings: NCI-H460, 72 h
Outline: (§1)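 Cells grown in MEM with 10% FBS. About 4×10^3 cells/well were pre-incubated for 24 h at 37 °C in 5% CO₂, then exposed to compound at the indicated final concentrations for 72 h. MTT was added to 5 µg/mL final for 4 h at 37 °C. IC50 is the mean of three determinations.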

[2] = system: HT-29; experiment: Cytotoxicity against human HT-29 cells assessed as growth inhibition after 72 hrs by MTT assay; assay type: functional, cell-based; settings: HT-29, 72 h
Outline: as §1, with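 “°C. Formazan was dissolved in DMSO and read at 492 nm, with 630 nm as reference.” for “°C.”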

[3] = system: MDA-MB-231; experiment: Cytotoxicity against human MDA-MB-231 cells assessed as growth inhibition after 72 hrs by MTT assay; assay type: functional, cell-based; settings: MDA-MB-231, 72 h
Outline: as §1, with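 “°C. Formazan was dissolved in DMSO and read at 492 nm, with 630 nm as reference.” for “°C.”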

[4] = Cytotoxicity against human U87MG cells assessed as growth inhibition after 72 hrs by MTT assay; assay type: functional, cell-based, U-87MG ATCC; settings: U-87 MG
Outline: as §1, with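 “°C. Formazan was dissolved in DMSO and read at 492 nm, with 630 nm as reference.” for “°C.”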

[5] = system: NCI-H1975; experiment: Cytotoxicity against human NCI-H1975 cells assessed as growth inhibition after 72 hrs by MTT assay; assay type: functional, cell-based; settings: NCI-H1975, 72 h
Outline: as §1, with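 “°C. Formazan was dissolved in DMSO and read at 492 nm, with 630 nm as reference.” for “°C.”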

[6] = system: A549; experiment: Cytotoxicity against human A549 cells assessed as growth inhibition after 72 hrs by MTT assay; assay type: functional, cell-based; settings: A549, 72 h
Outline: as §1, with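 “°C. Formazan was dissolved in DMSO and read at 492 nm, with 630 nm as reference.” for “°C.”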

[7] = system: NCI-H226; experiment: Cytotoxicity against human NCI-H226 cells assessed as growth inhibition after 72 hrs by MTT assay; assay type: functional, cell-based; settings: NCI-H226, 72 h
Outline: as §1, with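 “°C. Formazan was dissolved in DMSO and read at 492 nm, with 630 nm as reference.” for “°C.”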

[8] = system: HepG2; experiment: Cytotoxicity against human HepG2 cells assessed as growth inhibition after 72 hrs by MTT assay; assay type: functional, cell-based; settings: HepG2, 72 h
Outline: as §1, with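 “°C. Formazan was dissolved in DMSO and read at 492 nm, with 630 nm as reference.” for “°C.”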

[9] = system: SGC-7901; experiment: Cytotoxicity against human SGC7901 cells assessed as growth inhibition after 72 hrs by MTT assay; assay type: functional, cell-based; settings: SGC-7901, 72 h
Outline: as §1, with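 “°C. Formazan was dissolved in DMSO and read at 492 nm, with 630 nm as reference.” for “°C.”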

[10] = system: NCI-H460; experiment: Ratio of GDC-0941 IC50 to compound IC50 for human H460 cells assessed as growth inhibition after 72 hrs by MTT assay; assay type: functional
[11] = system: HT-29; experiment: Ratio of GDC-0941 IC50 to compound IC50 for human HT-29 cells assessed as growth inhibition after 72 hrs by MTT assay; assay type: functional
[12] = system: MDA-MB-231; experiment: Ratio of GDC-0941 IC50 to compound IC50 for human MDA-MB-231 cells assessed as growth inhibition after 72 hrs by MTT assay; assay type: functional

| Compound | IC50 ([1]; read-out: IC50) [nM] | IC50 ([1]; read-out: pIC50 (converted)) [nM] | IC50 [2] [nM] | IC50 [3] [µM] | IC50 [4] [µM] | IC50 [5] [µM] | IC50 [6] [µM] | IC50 [7] [nM] | IC50 [8] [nM] | IC50 [9] [nM] | Ratio IC50 [10] | Ratio IC50 [11] | Ratio IC50 [12] |
| --- | --- | --- | --- | --- | --- | --- | --- | --- | --- | --- | --- | --- | --- |
| CC(C)(O)c1cc2nc(N/N=C/c3cn(Cc4ccc(F)cc4)c4ccccc34)nc(N3CCOCC3)c2s1 | 1100 | 1100 | 1010 | 1.53 | – | – | – | – | – | – | – | – | – |
| CC(C)(O)c1cc2nc(N/N=C/c3cn(Cc4ccc(Cl)cc4)c4ccccc34)nc(N3CCOCC3)c2s1 | 550 | 550 | 870 | 5.14 | 7.43 | 33.8 | – | – | – | – | – | – | – |
| CC(C)(O)c1cc2nc(N/N=C/c3cn(Cc4cccc(Cl)c4Cl)c4ccccc34)nc(N3CCOCC3)c2s1 | 7220 | 7240 | 3700 | > 100 | – | – | – | – | – | – | – | – | – |
| Clc1cccc(Cn2cc(/C=N/Nc3nc(N4CCOCC4)c4sccc4n3)c3ccccc32)c1 | 540 | 537 | 2980 | 9.74 | 5.96 | > 100 | – | – | – | – | – | – | – |
| FC(F)(F)c1cccc(Cn2cc(/C=N/Nc3nc(N4CCOCC4)c4sccc4n3)c3ccccc32)c1 | 520 | 525 | 1680 | 83.8 | 4.84 | 2.79 | – | – | – | – | – | – | – |
| Clc1ccc(Cn2c(/C=N/Nc3nc(N4CCOCC4)c4sccc4n3)nc3ccccc32)cc1 | 2600 | 2630 | 770 | 13.9 | 13.4 | – | – | – | – | – | – | – | – |
| CC(C)(O)c1cc2nc(N/N=C/c3cn(Cc4ccc(C#N)cc4)c4ccccc34)nc(N3CCOCC3)c2s1 | 4530 | 4570 | 2540 | 6.31 | – | – | – | – | – | – | – | – | – |
| C(=N\Nc1nc(N2CCOCC2)c2sccc2n1)/c1nc2ccccc2n1Cc1ccccc1 | 25600 | 25700 | 1080 | 21.3 | – | – | – | – | – | – | – | – | – |
| Clc1cccc(Cl)c1Cn1cc(/C=N/Nc2nc(N3CCOCC3)c3sccc3n2)c2ccccc21 | 10400 | 10500 | 35400 | 20.5 | – | – | – | – | – | – | – | – | – |
| CC(C)(C)c1ccc(Cn2c(/C=N/Nc3nc(N4CCOCC4)c4sccc4n3)nc3ccccc32)cc1 | 3620 | 3630 | 4180 | 8.17 | – | – | – | – | – | – | – | – | – |
| Fc1ccccc1Cn1cc(/C=N/Nc2nc(N3CCOCC3)c3sccc3n2)c2ccccc21 | 860 | 871 | 3280 | 9.24 | 22.6 | > 100 | – | – | – | – | – | – | – |
| Clc1ccc(Cn2cc(/C=N/Nc3nc(N4CCOCC4)c4sccc4n3)c3ccccc32)c(Cl)c1 | 5770 | 5750 | 46500 | > 100 | – | – | – | – | – | – | – | – | – |
| COc1cc(/C=N/Nc2nc(N3CCOCC3)nc(N3CCOCC3)n2)cc(OC)c1O | 9200 | – | 20200 | > 100 | – | – | – | – | – | – | – | – | – |
| CC(C)(O)c1cc2nc(NN)nc(N3CCOCC3)c2s1 | 29700 | – | 56200 | > 100 | – | – | – | – | – | – | – | – | – |
| C(=N\Nc1nc(N2CCOCC2)c2sccc2n1)/c1cn(Cc2ccccc2)c2ccccc12 | 1410 | 1410 | 4700 | 12.4 | > 100 | 42.7 | – | – | – | – | – | – | – |
| N#Cc1ccc(Cn2cc(/C=N/Nc3nc(N4CCOCC4)c4sccc4n3)c3ccccc32)cc1 | 1620 | 1620 | 25500 | > 100 | – | – | – | – | – | – | – | – | – |
| Fc1cccc(Cn2cc(/C=N/Nc3nc(N4CCOCC4)c4sccc4n3)c3ccccc32)c1 | 230 | 224 | 390 | 1.11 | 12.6 | 19 | 8.7 | 910 | 1100 | 800 | 3.8 | 1.7 | 66.5 |
| CC(C)(O)c1cc2nc(N/N=C/c3cn(Cc4cccc(Cl)c4)c4ccccc34)nc(N3CCOCC3)c2s1 | 840 | 832 | 870 | 3.22 | 8.91 | 23.8 | – | – | – | – | – | – | – |

| Compound | IC50 ([1]; read-out: IC50) [nM] | IC50 ([1]; read-out: pIC50 (converted)) [nM] | IC50 [2] [nM] | IC50 [3] [µM] | IC50 [4] [µM] | IC50 [5] [µM] | IC50 [6] [µM] | IC50 [7] [nM] | IC50 [8] [nM] | IC50 [9] [nM] | Ratio IC50 [10] | Ratio IC50 [11] | Ratio IC50 [12] |
| --- | --- | --- | --- | --- | --- | --- | --- | --- | --- | --- | --- | --- | --- |
| CC(C)(O)c1cc2nc(N/N=C/c3cn(Cc4cccc(C#N)c4)c4ccccc34)nc(N3CCOCC3)c2s1 | 360 | 363 | 1390 | 5.61 | 6.64 | – | – | – | – | – | – | – | – |
| CC(C)(O)c1cc2nc(N/N=C/c3cn(Cc4c(Cl)cccc4Cl)c4ccccc34)nc(N3CCOCC3)c2s1 | 4030 | 4070 | 3360 | 62.1 | – | – | – | – | – | – | – | – | – |
| Cc1ccc(Cn2cc(/C=N/Nc3nc(N4CCOCC4)c4sccc4n3)c3ccccc32)cc1 | 830 | 832 | 3310 | 9.73 | 4.97 | 33.1 | – | – | – | – | – | – | – |
| Clc1ccccc1Cn1cc(/C=N/Nc2nc(N3CCOCC3)c3sccc3n2)c2ccccc21 | 3980 | 3980 | > 100000 | > 100 | – | – | – | – | – | – | – | – | – |
| CC(C)(O)c1cc2nc(N/N=C/c3cn(Cc4ccc(Cl)cc4Cl)c4ccccc34)nc(N3CCOCC3)c2s1 | 8900 | 8910 | 5380 | > 100 | – | – | – | – | – | – | – | – | – |
| CC(C)(O)c1cc2nc(N/N=C/c3cn(Cc4cccc(F)c4)c4ccccc34)nc(N3CCOCC3)c2s1 | 420 | 427 | 380 | 7.2 | 7.82 | 19.7 | – | – | – | – | – | – | – |
| Clc1cccc(Cn2c(/C=N/Nc3nc(N4CCOCC4)c4sccc4n3)nc3ccccc32)c1Cl | 37100 | 37200 | 6460 | > 100 | – | – | – | – | – | – | – | – | – |
| Clc1ccccc1Cn1c(/C=N/Nc2nc(N3CCOCC3)c3sccc3n2)nc2ccccc21 | 79400 | 79400 | 400 | > 100 | – | – | – | – | – | – | – | – | – |
| Clc1ccc(Cn2cc(/C=N/Nc3nc(N4CCOCC4)c4sccc4n3)c3ccccc32)cc1 | 360 | 355 | 5760 | 2.7 | 15.6 | – | – | – | – | – | – | – | – |
| CC(C)(C)c1ccc(Cn2cc(/C=N/Nc3nc(N4CCOCC4)c4sccc4n3)c3ccccc32)cc1 | 380 | 380 | 1690 | 1.43 | 11.2 | 8 | – | – | – | – | – | – | – |
| C=CCc1cccc(/C=N/NC(=O)CN2CCN(Cc3ccccc3)CC2)c1O [PAC-1] | 3570 | – | 970 | 6.11 | – | – | – | – | – | – | – | – | – |
| NNc1nc(N2CCOCC2)c2sccc2n1 | 42200 | – | 23400 | 63.8 | – | – | – | – | – | – | – | – | – |
| CS(=O)(=O)N1CCN(Cc2cc3nc(-c4cccc5[nH]ncc45)nc(N4CCOCC4)c3s2)CC1 [PICTILISIB] | – | – | 660 | 73.8 | 7.77 | 0.27 | 6.9 | 2900 | 1000 | 1800 | – | – | – |
| Fc1ccc(Cn2cc(/C=N/Nc3nc(N4CCOCC4)c4sccc4n3)c3ccccc32)cc1 | 410 | 407 | 1790 | 12.3 | 8.83 | > 100 | – | – | – | – | – | – | – |
| CC(C)(O)c1cc2nc(N/N=C/c3cn(Cc4ccccc4F)c4ccccc34)nc(N3CCOCC3)c2s1 | 1100 | 1100 | 1050 | 1.66 | 3.92 | 15.6 | – | – | – | – | – | – | – |
| N#Cc1cccc(Cn2cc(/C=N/Nc3nc(N4CCOCC4)c4sccc4n3)c3ccccc32)c1 | 340 | 347 | 4860 | 2 | 9.68 | – | – | – | – | – | – | – | – |
| Clc1cccc(Cn2c(/C=N/Nc3nc(N4CCOCC4)c4sccc4n3)nc3ccccc32)c1 | 4560 | 4570 | 1010 | 37.7 | – | – | – | – | – | – | – | – | – |
| Clc1ccc(Cn2cc(/C=N/Nc3nc(N4CCOCC4)c4sccc4n3)c3ccccc32)cc1Cl | 740 | 741 | 16200 | > 100 | > 100 | > 100 | – | – | – | – | – | – | – |
